We go through four compounds from ChEMBL document CHEMBL3997769, “Discovery and preclinical evaluation of 7-benzyl-N-(substituted)-pyrrolo[3,2-d]pyrimidin-4-amines as single agents with microtubule targeting effects along with triple-acting angiokinase inhibition as antitumor agents” (Bioorg Med Chem, 2017).

What is called IC50 is the concentration that inhibits the measured activity by half.

Assay [1] in a line: Inhibition of bovine brain tubulin assembly preincubated for 15 mins followed by GTP addition measured for 20 mins by spectrophotometric method. Also on record: species or system Bos taurus.
Another assay relates to A-431. The assay can be described thus: Cytotoxicity against human A431 cells. The format is functional, cell-based.
The test system of the next assay is Chorioallantoic membrane. The assay can be described thus: Antiangiogenic activity in Leghorn chicken egg chorioallantoic membrane assessed as inhibition of human VEGF-165/bFGF-induced blood vessels formation measured after 40 hrs by microscopic method. The format is functional, tissue-based. The conditions noted are these: Gallus gallus.
The test system of a further assay is HeLa. Kind of assay: Growth inhibition of human HeLa cells measured after 96 hrs by sulforhodamine B assay. Type of assay: functional, cell-based. The method, boiled down: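 Exposed 96 h to varying compound concentrations in 0.5% DMSO. Cell protein measured by sulforhodamine B; IC50 = concentration halving the increase in cell protein versus untreated cultures.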

As to `COc1ccc(Nc2nc(C)nc3c(Cc4ccccc4)cn(C)c23)cc1`, the concentration for half-maximal inhibition (IC50) in assay [1] is more than 20 µM; in the assay on A-431, 2.3 µM; in the assay on Chorioallantoic membrane, 8.7 µM.

Consider `COc1ccc2c(c1)CCN2c1nc(C)nc2c(Cc3ccccc3)c[nH]c12`, for which the half-maximal inhibitory concentration (IC50) in assay [1] was more than 20 µM.

In the assay on HeLa, `COc1ccc2c(c1)CCCN2c1nc(C)nc2c(Cc3ccccc3)cn(C)c12` registered a 50% inhibitory concentration (IC50) of 0.06 µM.

Regarding `COc1ccc2c(c1)CCCN2c1nc(N)nc2c(Cc3ccccc3)c[nH]c12`, the IC50 in assay [1] amounted to 13 µM.
